# Screening results from PubChem BioAssay.
# Rows were chosen to be rich in hits. Some 0.9% of all compounds tested hit in one or more screens of this group.
# MDM2 E3 inh – blocks human Mdm2 ubiquitin ligase activity. hit rate 0.11% among 210,000. Q00987. cell-based MDM2 ubiquitination luciferase reporter, 2 h; 0 = plate control, 100 = twice control, blank-subtracted. signal enhancement, % at 5 µM;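 active means signal enhancement of 30% or more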;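 further: luminescence tracks abundance of the self-degrading MDM2-luciferase fusion protein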
#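 Assay system: stable mammalian line carrying autodegrading MDM2–luciferase fusion reporter; amount: 2000 cells seeded into each well; buffer or medium: DMEM; benchmarks: plate control and blank wells; signal: luciferase luminescence; timing: 2 h compound exposure at 37 °C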
# S1P4 antagonist – antagonists of human S1P4 receptor | O95977 | S1P4-expressing cells, antagonist mode, reporter read-out | inhibition, % at 4.98 µM | hit rate 0.26% among 220,000 | AID 1510; in the data active means inhibition above about 29%;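 further: 0% = wells stimulated with agonist and 100% = vehicle wells without agonist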
# Target sequence (O95977 whole entry, looked up): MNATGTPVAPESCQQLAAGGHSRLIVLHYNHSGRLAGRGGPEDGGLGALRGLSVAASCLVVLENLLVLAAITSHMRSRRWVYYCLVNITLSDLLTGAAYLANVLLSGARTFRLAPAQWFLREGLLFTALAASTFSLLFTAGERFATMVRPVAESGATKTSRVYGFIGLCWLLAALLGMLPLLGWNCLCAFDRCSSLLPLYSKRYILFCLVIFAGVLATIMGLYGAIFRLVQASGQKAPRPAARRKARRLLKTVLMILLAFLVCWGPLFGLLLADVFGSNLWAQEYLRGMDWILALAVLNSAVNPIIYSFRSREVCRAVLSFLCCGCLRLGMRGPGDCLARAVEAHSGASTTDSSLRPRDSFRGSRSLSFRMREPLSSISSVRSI
# Biofilm kill mix – mixture kills Candida albicans biofilm cells; hit rate 0.02% among 120,000; inhibition, % at 7.6 µM; AID 1242; C. albicans biofilm persisters + clotrimazole, fluorescence viability; primary screen in compound mixtures of four per well;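 further: compounds exposed to preformed 24 h biofilms for 48 h; 0% = untreated biofilm control and 100% = clotrimazole plus chlorhexidine kill blank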
#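 System: C. albicans CAF4-2 wild-type biofilms; Medium: RPMI/MOPS medium, pH 7.0; Reagent: Clotrimazole, 50 µg/mL; Times: biofilm formation 24 h, compound exposure 48 h, 37 °C; Detection: 2-h Alamar Blue fluorescence, 535/590 nm excitation/emission; Evaluation: percent inhibition of biofilm viability.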
# S1P3 antag – antagonists of human S1P3 receptor; Q99500; hit rate 0.27% among 170,000; inhibition, % at 4.98 µM; CHO S1P3 NFAT-BLA reporter, FRET fluorescence, antagonist mode; AID 485;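 active means inhibition above the plate cutoff, the mean inhibition of test wells on that plate plus 3 SD, cut at about 28% in these data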;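 further: cells challenged with S1P at its EC80 of 0.8 µM; blue over green emission ratio from cleaved BLA substrate after 4 h stimulation; 0% = S1P-stimulated wells and 100% = unstimulated DMSO-only wells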
# S1P4 ag – human S1P4 receptor agonism | AID 1509 | S1P4-expressing cell line, agonist reporter assay | hit rate 0.35% among 220,000 | O95977 | activation, % at 4.98 µM; in the data active means activation above about 11%;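 further: 0% = DMSO vehicle and 100% = reference agonist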
# Numbers without * were called inactive; x = no result shown.
SMILES,MDM2 E3 inh,S1P4 antagonist,Biofilm kill mix,S1P3 antag,S1P4 ag
CCOC(=O)c1c(C)[nH]c(C)c1C(=O)COc1ncnc2cc([N+](=O)[O-])ccc12,-11,-11,7,4,1
COc1ccc(CNC(=O)C/C(C)=N/NC(=O)C23CC4CC(CC(C4)C2)C3)cc1,-4,-17,22,-2,1
CCCCN(C)C(=O)c1cn(C)c2ccc(S(=O)(=O)N(C)C)cc2c1=O,-24,3,x,87*,0
Cc1cccn2c(=O)c3cc(C(=O)NCc4cccnc4)c(=N)n(C(C)C)c3nc12,-12,-24,x,x,8
Cc1cc(C)nc(S/C=C/C(=O)c2ccc(F)cc2)n1,59*,17,19,-7,0
COc1ccccc1-c1cc(C(F)(F)F)c(C#N)c(=O)[nH]1,-7,15,10,-13,-1
CCn1c(=O)c2cc(C(=O)N(C)c3ccc(OC)cc3OC)sc2c2ccccc21,-15,-3,-1,13,-1
Nc1ccc2c(c1)Cc1cc([N+](=O)[O-])ccc1-2,-13,20,12,52*,0
CN(C)c1ccc(-c2ccc([C@H]3[C@@H]4C=CCC[C@@]4(C)C(=O)N3Cc3ccccc3)c(F)c2)cc1,-5,x,15,x,x
CCOC(=O)c1c(C)n2c3c(cc(C)cc13)CCC2,11,-10,12,-11,1
CCCCSC1=C(C#N)C(c2ccccc2C)CC(=O)N1 (centres undefined),-5,-5,x,102*,0
C=CS(=O)(=O)c1ccc(Oc2ccc(S(=O)(=O)C=C)cc2)cc1,64*,26,13,100*,-2
CCCN1C(=O)S/C(=C\c2ccc(N3CCOCC3)o2)C1=O,1,10,9,-8,-2
Cn1c(SCc2ccccc2)nnc1-c1ccc2c(c1)OCO2,15,-10,x,4,0
Cc1ccccc1NC(=O)CCn1c(=O)oc2ccccc21,-6,-5,x,-43,1
CC(C)n1cnc2c(N(C)c3ccccc3)nc(N(CCN(C)C)Cc3ccccc3)nc21,35*,x,20,x,x
CCCS(=O)(=O)N1CCN(C(=O)c2cc(OC)cc(OC)c2)CC1,-14,5,x,95*,-1
COc1ccc(Br)cc1/C=N/NC(=O)c1nc(-c2ccccc2)n2c1CCCCC2,-4,8,x,x,-1
CCN1CCN(Cc2nc3c(c(=O)n(C)c(=O)n3C)n2C(C)C(C)=O)CC1 (centres undefined),31*,-14,x,x,0
COc1ccc(C)cc1S(=O)(=O)N(C)CC(=O)NC1CCCCC1,30*,-24,x,-14,2
c1ccc(CSC2=NNC(c3ccccn3)S2)cc1 (centres undefined),37*,6,13,9,-1
CC(C)c1ccc2c(c1)C1(NN=C(c3ccccc3)S1)C(=O)N2 (centres undefined),45*,-5,8,x,0
Cc1cc(NC(=O)CSc2nc(N)c(NC(=O)c3ccccc3)c(=O)[nH]2)no1,3,7,13,-29,0
Cc1[nH]c2ccccc2c1CCC(N)=O,-30,5,x,4,0
CSC1=NCCN1C(=O)Cc1ccc(Cl)cc1,-14,-23,x,66*,2
SMILES,MDM2 E3 inh,S1P4 antagonist,Biofilm kill mix,S1P3 antag,S1P4 ag
CCCNc1nc2c(c(=O)n(C)c(=O)n2C)n1Cc1ccc(F)cc1,-21,-15,x,85*,1
c1ccc(NCC2OCc3ccccc3CO2)cc1,-24,-23,13,2,0
COc1ccccc1OCC(=O)Nc1cc(S(=O)(=O)N2CCCCC2)ccc1N1CCCCC1,78*,-12,-6,2,0
Cc1cc(C)n2nc(C(=O)NCc3ccco3)cc2n1,-14,-15,13,-12,1
CCOC(=O)c1nn(-c2ccc(F)cc2)c2nc(CC(C)C)c(C#N)c(=O)n12,35*,-18,5,x,3
COc1ccc(S(=O)(=O)Nc2ccccn2)cc1OC,-9,-11,x,-17,1
Cc1nnc(SCCn2c(N3CCCCC3)nc3c2c(=O)n(C)c(=O)n3C)s1,x,-6,x,-42,0
O=C(Oc1ccccc1OC(=O)N1CCOCC1)N1CCOCC1,-2,-10,x,-3,-2
Cn1c(CNC(=O)c2ccco2)nnc1SCC(=O)N1c2ccccc2Sc2ccccc21,30*,-4,x,7,2
Cc1ccc(Nc2nnc(SCC3CCCCO3)s2)cc1 (centres undefined),848*,-10,1,0,0
CCN(CC)c1ccc(/C=N/NC(=O)c2cc(C)nc3ccccc23)cc1,7,-5,12,14,3
CC(=O)c1ccc(OCC(O)Cn2nnc3ccccc32)cc1 (centres undefined),36*,1,x,0,-1
Cc1ccccc1Cn1c(=O)n(Cc2ccco2)c(=O)c2ccccc21,1,0,x,55*,2
Cc1cc(=O)c2ccccc2n1Cc1ccccc1,-9,-9,4,-2,3
COc1ccc(C2C(CC(=O)O)=C(O)C(=O)N2c2ccccc2)cc1 (centres undefined),34*,-8,x,4,3
CCOC(=O)N1CCN(c2cc(=O)n(-c3cccc(C)c3)c(=O)[nH]2)CC1,-4,-6,26,-19,2
Cc1cc(C)c(C(N)=O)c(Nc2cccc(Cl)c2C)n1,7,-21,x,55*,-3
CCCC(c1nnnn1Cc1ccco1)N1CCN(c2cc(Cl)ccc2C)CC1 (centres undefined),-24,9,x,60*,-1
CC(C)(C)c1ccc(C(=O)NCc2cccnc2)cc1,-3,-3,x,75*,-1
COC(=O)c1ccccc1NC(=O)C(=O)NCc1ccncc1,-9,1,30,0,-2
CC(C)(C)c1ccc(NC(=O)Nc2ccc(F)cc2)cc1,-18,-5,24,10,2
CC1=CC(C)(C)N2C(=O)C3(C(C#N)=C(N)Oc4cc(O)ccc43)c3c(C)c(C)cc1c32 (centres undefined),-7,1,x,x,2
Cc1ccc(O)c(C2=Nc3ccccc3C2(C)C)c1,-41,-8,13,-16,0
O=C(O)c1ccc(S(=O)(=O)c2ccc3c(c2)C(=O)N(Cc2ccco2)C3=O)cc1,11,-10,x,106*,0
CCOc1ccc(CCNC(=O)COC(=O)c2ccc(OC)c(OC)c2OC)cc1OCC,-15,-11,12,-18,1
Cc1csc(NC(=O)CCNC(=O)c2ccc([N+](=O)[O-])cc2)n1,-6,-25,19,-29,0
Cc1cc(C)c(C)c(S(=O)(=O)Nc2ccc(OCC(=O)O)cc2)c1C,-4,-4,x,x,2
Cc1nc2ccccn2c1C(=O)NC1CCCc2ccccc21 (centres undefined),-11,-13,12,12,1
Cc1nc2cc(C(=O)O)ccc2n1-c1ccccc1,-16,-22,x,5,0
COc1cccc2cc(C(C)=O)c(=O)oc12,-6,-15,x,-11,1
